Results from ChEMBL document CHEMBL3091364, “Benzyloxybenzylammonium chlorides: Simple amine salts that display anticonvulsant activity” (Bioorg Med Chem, 2013).
Activity calls are given as the source filed them. No cut-off for these calls is given here.

Tests used:
Mus musculus [1] = test: Anticonvulsant activity in ip dosed albino CF-1 mouse assessed as protection against maximal electroshock-induced seizures measured at 0.5 to 2 hrs; format: functional; conditions: albino CF-1, ip
Method in brief: (§1)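 Screened under the NINDS ASP in male albino Carworth Farms No. 1 mice (ip) or male albino Sprague-Dawley rats (ip or po), using MES, 6 Hz (32 mA) and subcutaneous pentylenetetrazol seizure tests. Initial qualitative tests used preset doses (e.g., 30, 50, 100 mg/kg). ED50 values with 95% confidence intervals came from dose–response data collected at the time of peak effect.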

Rattus norvegicus [2] = test: Anticonvulsant activity in ip dosed albino Sprague-Dawley rat assessed as protection against maximal electroshock-induced seizures measured at 0.25 to 4 hrs; format: functional; method in brief: as §1
Mus musculus [3] = test: Anticonvulsant activity in ip dosed albino CF-1 mouse assessed as protection against 6 Hz psychomotor seizure measured at 0.5 hrs; format: functional; conditions: albino CF-1, ip; method in brief: as §1
[4] = target: D(2) dopamine receptor (Homo sapiens) (UniProt P14416); test: Inhibition of dopaminergic D2 receptor (unknown origin) at 10 uM relative to control
Sequence of D(2) dopamine receptor (Homo sapiens) (P14416 whole entry): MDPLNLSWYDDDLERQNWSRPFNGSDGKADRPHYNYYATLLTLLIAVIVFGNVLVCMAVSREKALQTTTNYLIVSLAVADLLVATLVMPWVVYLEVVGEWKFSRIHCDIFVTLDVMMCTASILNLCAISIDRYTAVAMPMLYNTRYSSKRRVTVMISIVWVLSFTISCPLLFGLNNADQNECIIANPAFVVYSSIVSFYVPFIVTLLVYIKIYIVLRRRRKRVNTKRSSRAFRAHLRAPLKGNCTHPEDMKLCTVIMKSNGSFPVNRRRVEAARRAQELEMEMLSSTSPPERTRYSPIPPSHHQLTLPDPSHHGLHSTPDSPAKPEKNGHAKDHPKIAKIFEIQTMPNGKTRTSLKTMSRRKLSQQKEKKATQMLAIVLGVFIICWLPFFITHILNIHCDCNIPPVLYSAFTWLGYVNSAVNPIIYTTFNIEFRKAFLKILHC

[5] = Toxicity in ip dosed albino CF-1 mouse assessed as neurological impairment measured at 0.5 to 2 hrs by rotorod test; format: organism-based; conditions: in vivo
Method in brief: (§2)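 Male albino Carworth Farms No. 1 mice dosed intraperitoneally under the NINDS Anticonvulsant Screening Program; neurological impairment scored by rotorod test. Qualitative screens used preset doses (e.g., 30, 100 mg/kg); where activity was sufficient, dose–response curves were run at time of peak effect to give TD50 in mg/kg with 95% confidence intervals.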

Mus musculus [6] = test: Anticonvulsant activity in ip dosed albino CF-1 mouse assessed as protection against maximal electroshock-induced seizures measured at 0.25 hrs; format: functional; conditions: albino CF-1, ip; method in brief: as §1
[7] = target: T1, Alpha-1D adrenergic receptor (Homo sapiens) (UniProt P25100); test: Inhibition of adrenergic alpha-1D receptor (unknown origin) at 10 uM relative to control
T1 sequence (whole entry): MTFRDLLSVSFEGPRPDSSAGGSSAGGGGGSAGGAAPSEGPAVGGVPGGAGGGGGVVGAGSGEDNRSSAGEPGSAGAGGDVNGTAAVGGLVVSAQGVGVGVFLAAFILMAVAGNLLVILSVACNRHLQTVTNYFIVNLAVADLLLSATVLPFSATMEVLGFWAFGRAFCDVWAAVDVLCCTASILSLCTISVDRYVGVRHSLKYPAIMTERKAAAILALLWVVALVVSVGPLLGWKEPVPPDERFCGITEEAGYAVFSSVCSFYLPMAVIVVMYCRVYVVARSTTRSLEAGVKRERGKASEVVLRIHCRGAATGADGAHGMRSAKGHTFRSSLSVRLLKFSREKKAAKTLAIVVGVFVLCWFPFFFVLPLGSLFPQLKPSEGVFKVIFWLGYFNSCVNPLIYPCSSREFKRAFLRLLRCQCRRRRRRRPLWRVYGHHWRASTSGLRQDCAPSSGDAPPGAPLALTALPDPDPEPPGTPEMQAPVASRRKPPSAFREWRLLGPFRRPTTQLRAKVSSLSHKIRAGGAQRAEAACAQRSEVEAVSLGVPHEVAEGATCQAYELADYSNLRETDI

[8] = target: T2, 5-hydroxytryptamine receptor 3A (Homo sapiens) (UniProt P46098); test: Inhibition of 5-HT3 receptor (unknown origin) at 10 uM relative to control
T2 sequence (whole entry): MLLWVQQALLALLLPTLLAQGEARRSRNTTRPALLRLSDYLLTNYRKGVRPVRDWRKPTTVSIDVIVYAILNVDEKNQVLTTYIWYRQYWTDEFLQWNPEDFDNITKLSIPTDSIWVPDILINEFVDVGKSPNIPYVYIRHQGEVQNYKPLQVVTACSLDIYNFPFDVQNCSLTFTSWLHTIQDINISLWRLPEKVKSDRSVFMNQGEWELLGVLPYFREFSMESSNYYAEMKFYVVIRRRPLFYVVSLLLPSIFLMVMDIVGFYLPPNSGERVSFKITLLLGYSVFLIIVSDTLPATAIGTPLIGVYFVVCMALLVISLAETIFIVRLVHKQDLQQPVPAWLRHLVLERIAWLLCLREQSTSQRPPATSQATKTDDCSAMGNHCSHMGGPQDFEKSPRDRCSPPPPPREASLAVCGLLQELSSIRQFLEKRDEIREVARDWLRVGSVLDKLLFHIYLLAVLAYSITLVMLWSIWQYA

[9] = Toxicity in ip dosed albino CF-1 mouse assessed as neurological impairment measured at 0.25 to 4 hrs by rotorod test; format: organism-based; conditions: in vivo; method in brief: as §2
Mus musculus [10] = test: Anticonvulsant activity in ip dosed albino CF-1 mouse assessed as protection against 6 Hz psychomotor seizure measured at 0.25 to 4 hrs; format: functional; conditions: albino CF-1, ip; method in brief: as §1
Mus musculus [11] = test: Anticonvulsant activity in albino CF-1 mouse assessed as protection against maximal electroshock-induced seizures at 100 mg/kg, ip; format: functional, organism-based; design: dose 100 mg/kg; method in brief: as §1
Rattus norvegicus [12] = organism: Rattus norvegicus; test: Inhibition of Na+ channel in rat embryonic cortical neurons assessed as frequency-dependent decrease in current amplitude at 10 uM at -80 mV holding potential by whole-cell voltage clamp assay
Mus musculus [13] = test: Anticonvulsant activity in ip dosed albino CF-1 mouse assessed as protection against subcutaneous metrazol-induced seizure measured at 0.25 hrs; format: functional; conditions: albino CF-1, 0.25 h; method in brief: as §1
[14] = Toxicity in ip dosed albino Sprague-Dawley rat assessed as behavioral changes measured at 0.5 hrs; format: organism-based; conditions: in vivo
Method in brief: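 Male albino Sprague-Dawley rats given compound intraperitoneally or orally (NINDS ASP); neurological impairment judged from behavioral toxicity effects. Preset screening doses (e.g., 30 mg/kg); for adequately active compounds, TD50 (mg/kg, 95% confidence intervals) derived from dose–effect data at time of peak effect.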

Mus musculus [15] = test: Anticonvulsant activity in corneally kindled mouse assessed as protection against seizure at 20 mg/kg, ip; format: functional, organism-based; design: dose 20 mg/kg
Method in brief: (§3)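 Corneally kindled mouse seizure model with ip dosing. Protection was scored in 4 animals, and the average seizure score was recorded.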

Rattus norvegicus [16] = organism: Rattus norvegicus; test: Induction of voltage-dependent Na+ channel activation in rat embryonic cortical neurons at 10 uM by whole-cell voltage clamp assay (reference value: - 39 +/- 7.8 mV)
Rattus norvegicus [17] = organism: Rattus norvegicus; test: Induction of voltage-dependent Na+ channel fast inactivation in rat embryonic cortical neurons at 10 uM by whole-cell voltage clamp assay (reference value: - 51.1 +/- 1.4 mV)
[18] = target: 5-hydroxytryptamine receptor 1E (Homo sapiens) (UniProt P28566); test: Inhibition of 5-HT1E receptor (unknown origin) at 10 uM relative to control
Sequence of 5-hydroxytryptamine receptor 1E (Homo sapiens) (P28566 whole entry): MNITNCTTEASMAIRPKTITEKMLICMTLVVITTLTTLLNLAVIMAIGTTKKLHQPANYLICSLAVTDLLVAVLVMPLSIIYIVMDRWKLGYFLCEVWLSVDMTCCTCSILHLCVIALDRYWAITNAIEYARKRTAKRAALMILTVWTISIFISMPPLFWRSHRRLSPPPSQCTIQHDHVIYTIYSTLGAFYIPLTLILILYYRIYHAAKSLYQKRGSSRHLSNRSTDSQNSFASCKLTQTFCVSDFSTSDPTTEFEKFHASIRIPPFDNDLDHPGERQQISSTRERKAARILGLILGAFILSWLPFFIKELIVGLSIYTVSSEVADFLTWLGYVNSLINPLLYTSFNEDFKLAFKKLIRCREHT

[19] = Toxicity in ip dosed albino CF-1 mouse assessed as neurological impairment measured at 0.25 hrs by rotorod test; format: organism-based; conditions: in vivo; method in brief: as §2
Rattus norvegicus [20] = organism: Rattus norvegicus; test: Activity at Na+ channel in rat embryonic cortical neurons assessed as effect on total macroscopic sodium current at 10 uM by whole-cell voltage clamp assay
[21] = Cytotoxicity against rat embryonic cortical neurons assessed as loss of membrane integrity at 20 uM; conditions: cortical neurone
Mus musculus [22] = test: Anticonvulsant activity in ip dosed albino CF-1 mouse assessed as protection against 6 Hz psychomotor seizure measured at 2 hrs; format: functional; conditions: albino CF-1, ip; method in brief: as §1
Mus musculus [23] = test: Anticonvulsant activity in corneally kindled mouse assessed as protection against seizure at 28 mg/kg, ip; format: functional, organism-based; design: dose 28 mg/kg; method in brief: as §3
Mus musculus [24] = test: Anticonvulsant activity in ip dosed albino CF-1 mouse assessed as protection against 6 Hz psychomotor seizure measured at 1 hr; format: functional; conditions: albino CF-1, ip; method in brief: as §1

Cl.NCc1ccc(OCc2ccccc2)cc1
ED50 (Mus musculus [1]): > 100 mg/kg | ED50 (Rattus norvegicus [2]): > 30 mg/kg | ED50 (Mus musculus [3]): 30 mg/kg | inhibition [4]: 12.4% | TD50 [5]: 100 mg/kg

Cl.NCc1ccc(OCc2ccc(F)cc2)cc1
ED50 (Mus musculus [6]): < 100 mg/kg | inhibition [7]: 0.2% | inhibition [8]: -4.2% | TD50 [9]: > 100 mg/kg | ED50 (Mus musculus [10]): > 100 mg/kg

Cl.NCc1ccc(OCc2cccc(F)c2)cc1
inhibition [7]: -9.1% | TD50 [9]: > 100 mg/kg | ED50 (Rattus norvegicus [2]): > 30 mg/kg | Activity (Mus musculus [11]): Active | inhibition [4]: 3.2% | ED50 (Mus musculus [10]): > 50 mg/kg

Cl.NCc1ccc(OCc2ccccc2OC(F)(F)F)cc1
ED50 (Mus musculus [6]): 20 mg/kg | inhibition [7]: 6.5% | inhibition (Rattus norvegicus [12]): inactive | ED50 (Mus musculus [13]): > 80 mg/kg | inhibition [8]: 10.4% | TD50 at 0.5 h [14]: 81 mg/kg | Activity (Mus musculus [15]): Active | V1/2 (Rattus norvegicus [16]): -35.3 mV | V1/2 (Rattus norvegicus [17]): -66.4 mV | inhibition [18]: -5.2% | TD50 at 0.25 h [19]: 64 mg/kg | inhibition [4]: 12.7% | Activity (Rattus norvegicus [20]): inactive | Activity [21]: Toxic | ED50 (Mus musculus [10]): < 100 mg/kg

Cl.NCc1ccc(OCc2cccc(Cl)c2)cc1
ED50 (Mus musculus [22]): 78 mg/kg | ED50 (Mus musculus [6]): 54 mg/kg | inhibition [7]: -1.9% | ED50 (Mus musculus [13]): > 180 mg/kg | inhibition [8]: 13.7% | TD50 at 0.25 h [19]: 160 mg/kg

Cl.NCc1ccc(OCc2ccccc2F)cc1
ED50 (Rattus norvegicus [2]): > 30 mg/kg | inhibition [18]: -6.6% | ED50 (Mus musculus [3]): 30 mg/kg | inhibition [4]: 7.4% | TD50 [5]: 100 mg/kg

Cl.NCc1ccc(OCc2cccc(OC(F)(F)F)c2)cc1
TD50 at 0.25 h [19]: 92 mg/kg | Activity (Mus musculus [23]): Active | ED50 (Mus musculus [24]): 50 mg/kg

Cl.NCc1ccc(OCc2ccc(OC(F)(F)F)cc2)cc1
ED50 (Mus musculus [22]): 30 mg/kg | TD50 [9]: > 100 mg/kg | inhibition [18]: -6.9% | inhibition [4]: 5.3%

Cl.NCc1ccc(OCc2ccc(Cl)cc2)cc1
ED50 (Mus musculus [22]): < 100 mg/kg | ED50 (Mus musculus [6]): < 100 mg/kg | inhibition [7]: -6.6% | inhibition [8]: 23.1% | TD50 [9]: > 100 mg/kg | ED50 (Rattus norvegicus [2]): > 30 mg/kg | inhibition [18]: 2.7%
